Experiments:
[1] = biological target: T1, Type-1 angiotensin II receptor A (Rattus norvegicus) (UniProt P25095); assay: (§1) Antagonist activity at AT1 receptor in rat aorta; assay type: functional, tissue-based
T1 sequence (whole entry): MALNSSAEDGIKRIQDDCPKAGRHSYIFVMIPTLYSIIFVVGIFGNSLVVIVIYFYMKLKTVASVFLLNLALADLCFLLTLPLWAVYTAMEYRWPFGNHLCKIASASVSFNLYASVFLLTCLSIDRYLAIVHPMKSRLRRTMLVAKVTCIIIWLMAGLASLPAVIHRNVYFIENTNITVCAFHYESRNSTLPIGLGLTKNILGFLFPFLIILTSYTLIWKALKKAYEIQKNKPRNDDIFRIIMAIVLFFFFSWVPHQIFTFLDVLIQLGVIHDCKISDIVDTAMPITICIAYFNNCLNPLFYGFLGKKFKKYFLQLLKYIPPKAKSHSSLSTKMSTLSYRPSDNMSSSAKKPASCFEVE

[2] = system: Rattus norvegicus; assay: Antihypertensive activity against desoxycortisone-induced hypertension in rat assessed as decrease in mean arterial blood pressure at 5 mg/kg, ip; assay type: functional, Artery; details: route intraperitoneal
[3] = biological target: T2, Type-1 angiotensin II receptor A (Rattus norvegicus, UniProt P25095); assay: as §1; assay type: functional, tissue-based; details: read-out: pA2 (converted)
T2 sequence (P25095 whole entry): T1 sequence (whole entry)

[4] = system: Rattus norvegicus; assay: Antihypertensive activity against desoxycortisone-induced hypertension in rat assessed as decrease in mean arterial blood pressure at 3 mg/kg, ip; assay type: functional, Artery; details: route intraperitoneal
Method in brief: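 Hypertension induced in rats with desoxycortisone acetate 40 mg kg-1 s.c. Mean arterial blood pressure recorded through a carotid artery cannula connected to a pressure transducer. Test agents were given intraperitoneally. The dose-finding series used 0.1–30.0 mg kg-1, and the remaining agents were tested at 1.0, 3.0 and 10.0 mg kg-1.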

pA10 [1]	Kb [3] [nM]	Compound	Activity [2] [mmHg]	Activity [4] [mmHg]
7.1	10	CCOc1nc2cccc(C(=O)O)c2n1Cc1ccc(-c2ccccc2-c2nnn[nH]2)cc1	31.8	–
5.9	10	CCCCc1nc2cc(NC(C)=O)ccc2n1Cc1ccc(-c2ccccc2C(=O)O)cc1	–	33.5
4.4	79.4	CCCCc1nc2cc(NC(=O)CCC)ccc2n1Cc1ccc(-c2ccccc2C(=O)O)cc1	–	26.4
7	15.8	CCCCc1nc2cc(N)ccc2n1Cc1ccc(-c2ccccc2C(=O)O)cc1	–	33.3
5.8	316	CCCCc1nc2cc(NC(=O)c3ccccc3Cl)ccc2n1Cc1ccc(-c2ccccc2C(=O)O)cc1	–	20.3

Second part, the molecule before the results:

Compound	pA10 [1]	Kb [3] [nM]	Activity [2] [mmHg]	Activity [4] [mmHg]
CCCCc1nc(Cl)c(CO)n1Cc1ccc(-c2ccccc2-c2nnn[nH]2)cc1 [LOSARTAN]	6.5	–	29.7	–
CCCCc1nc2cc(NC(=O)c3ccc(Cl)cc3)ccc2n1Cc1ccc(-c2ccccc2C(=O)O)cc1	5.4	631	–	12
CCCCc1nc2cc(NC(=O)c3ccccc3)ccc2n1Cc1ccc(-c2ccccc2C(=O)O)cc1	6	251	–	19.8
CCCCc1nc2cc(NC(=O)CC)ccc2n1Cc1ccc(-c2ccccc2C(=O)O)cc1	4.7	20	–	36.2
CCCCC(=O)Nc1ccc2c(c1)nc(CCCC)n2Cc1ccc(-c2ccccc2C(=O)O)cc1	3.7	398	–	21.7

From ChEMBL document CHEMBL1156704, “Angiotensin II--AT1 receptor antagonists: design, synthesis and evaluation of substituted carboxamido benzimidazole derivatives” (Eur J Med Chem, 2008)
